Read-outs that look alike come from different tables or passages of the source.
Columns and labels:
ERK5 [1] = target: T1, ERK5 (Homo sapiens, UniProt Q13164); test: ERK5 32P-ATP kinase assay; format: biochemical; settings: ERK5 kinase assay IC50, 32P-ATP; Table 1
PATU-8902 cells = test: Cell viability, ultra-low adherent 3D-spheroid culture, PATU-8902; format: cell-based, human; settings: read-out: PATU-8902 cells 3D spheroid culture IC50
Summary of the method: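 PATU-8988T and PATU-8902 cells were plated at 100 cells/well in 50 μL media, either adherent (2D) or in ultra-low attachment spheroid plates (3D), overnight. Test compound was pin-transferred and cells were incubated 120 h. Viability was read by CellTiter-Glo luminescence after 15 min at room temperature. Data were normalized to DMSO-treated wells per cell line and fitted.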

[2] = target: T2, DCLK1-Nluc in HCT116 cells (Homo sapiens, UniProt O15075); test: DCLK1 NanoBRET target engagement assay in HCT116 cells; format: cell-based
T2 sequence (O15075 1-729 isoform O15075-2): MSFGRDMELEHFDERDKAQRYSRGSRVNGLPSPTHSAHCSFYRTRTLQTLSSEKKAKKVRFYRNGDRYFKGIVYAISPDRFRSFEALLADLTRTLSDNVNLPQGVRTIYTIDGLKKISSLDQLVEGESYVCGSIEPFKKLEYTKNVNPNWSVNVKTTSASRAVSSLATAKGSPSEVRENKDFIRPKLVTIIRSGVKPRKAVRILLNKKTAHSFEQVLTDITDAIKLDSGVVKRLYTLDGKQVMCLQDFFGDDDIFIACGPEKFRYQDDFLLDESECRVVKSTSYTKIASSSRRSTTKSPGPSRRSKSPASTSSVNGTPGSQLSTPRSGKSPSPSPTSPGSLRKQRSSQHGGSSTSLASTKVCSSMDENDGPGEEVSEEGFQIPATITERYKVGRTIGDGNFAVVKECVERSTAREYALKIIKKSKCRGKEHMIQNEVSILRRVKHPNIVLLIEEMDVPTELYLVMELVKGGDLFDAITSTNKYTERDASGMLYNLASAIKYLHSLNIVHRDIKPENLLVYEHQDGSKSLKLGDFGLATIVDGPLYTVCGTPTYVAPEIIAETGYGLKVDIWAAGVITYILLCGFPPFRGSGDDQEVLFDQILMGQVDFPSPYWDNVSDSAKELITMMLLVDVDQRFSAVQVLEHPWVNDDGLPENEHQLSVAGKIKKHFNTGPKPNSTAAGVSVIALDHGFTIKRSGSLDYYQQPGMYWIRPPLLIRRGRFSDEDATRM

[3] = Maximum dose tolerability evaluation in mice; format: in vivo, C57B6/6J mice; settings: doses up to 100 mg/kg, oral gavage daily for two weeks, no adverse effects, no loss of body weight
PANFR0029_T2 = test: Patient-derived pancreatic organoid viability, PANFR0029_T2; format: cell-based, human; settings: read-out: PANFR0029_T2 3D organoid culture IC50
Summary of the method: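 Patient-derived PDAC organoids were dissociated to single cells and plated at 1000 viable cells/well in complete organoid medium with 10% Matrigel, in ultra-low-attachment 384-well plates. After 24 h, compound was added by digital dispenser, then 7 days incubation. Read-out was CellTiter-Glo 3D luminescence after 1 h shaking at room temperature, normalized to DMSO wells for each culture.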

ERK5 [4] = target: T1, ERK5; test: ERK5 KINOMEscan binding assay
rat hippocampal neurons = test: Rat primary hippocampal neuron viability; format: cell-based; settings: concentrations up to 10 μM, 24 hours
Summary of the method: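 Rat primary hippocampal neurons on poly-L-lysine-coated coverslips were treated at DIV6 for 24 h with DMSO or test compound. They were then fixed in glutaraldehyde-containing cytoskeleton buffer with Triton X-100, followed by NaBH4, permeabilized in TBS with 0.5% Triton X-100, and processed for immunofluorescence.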

[5] = target: T3, purified, recombinant DCLK1 kinase domain (Homo sapiens, UniProt O15075); test: DCLK1 isothermal titration calorimetry; format: binding
T3 sequence (O15075 351-689 isoform O15075-2): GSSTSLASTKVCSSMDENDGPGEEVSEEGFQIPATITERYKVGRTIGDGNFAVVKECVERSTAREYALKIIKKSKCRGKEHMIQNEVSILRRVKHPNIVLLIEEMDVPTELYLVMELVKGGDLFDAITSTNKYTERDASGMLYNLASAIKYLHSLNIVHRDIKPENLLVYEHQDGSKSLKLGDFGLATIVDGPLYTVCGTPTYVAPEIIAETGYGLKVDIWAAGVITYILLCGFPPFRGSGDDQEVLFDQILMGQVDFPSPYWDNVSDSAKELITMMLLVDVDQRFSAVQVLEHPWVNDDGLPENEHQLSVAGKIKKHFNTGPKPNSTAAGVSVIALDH

zebrafish = test: Toxicity evaluation during zebrafish embryonic development; format: in vivo; settings: days 1 to 8 post-fertilization, in fish water at concentrations up to 10 μM
ERK5 [6] = target: T1, ERK5; test: ERK5 cellular kinase assay in HeLa cells; format: cell-based

T1 sequence (Q13164 whole entry): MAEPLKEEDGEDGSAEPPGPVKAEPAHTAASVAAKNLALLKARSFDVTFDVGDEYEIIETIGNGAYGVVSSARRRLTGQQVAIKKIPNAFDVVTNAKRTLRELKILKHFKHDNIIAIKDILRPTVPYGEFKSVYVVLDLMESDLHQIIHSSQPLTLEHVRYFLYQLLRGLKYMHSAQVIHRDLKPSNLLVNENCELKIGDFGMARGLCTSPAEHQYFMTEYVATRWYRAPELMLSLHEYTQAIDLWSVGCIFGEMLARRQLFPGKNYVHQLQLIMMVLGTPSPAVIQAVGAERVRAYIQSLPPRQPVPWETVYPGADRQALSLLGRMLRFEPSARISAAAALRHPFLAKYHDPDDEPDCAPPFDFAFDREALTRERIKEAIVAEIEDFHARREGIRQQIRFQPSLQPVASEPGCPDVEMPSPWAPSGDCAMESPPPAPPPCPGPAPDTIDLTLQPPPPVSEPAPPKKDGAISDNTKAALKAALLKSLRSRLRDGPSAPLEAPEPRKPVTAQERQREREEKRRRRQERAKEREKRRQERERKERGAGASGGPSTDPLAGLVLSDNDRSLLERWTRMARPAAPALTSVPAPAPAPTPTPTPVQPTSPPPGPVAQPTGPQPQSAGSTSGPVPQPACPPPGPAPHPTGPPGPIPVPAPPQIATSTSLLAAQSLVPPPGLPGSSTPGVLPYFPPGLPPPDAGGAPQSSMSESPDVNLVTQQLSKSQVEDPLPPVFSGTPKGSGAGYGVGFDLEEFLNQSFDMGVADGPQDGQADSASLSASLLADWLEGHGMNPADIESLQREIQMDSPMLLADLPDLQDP

`COc1cc(N2CCN(C)CC2)ccc1Nc1ncc2c(n1)N(C)c1ccccc1C(=O)N2CC(F)(F)F` [DCLK1-IN-1] showed an IC50 (ERK5 [1]) of 4 µM, an IC50 (PATU-8902 cells; Homo sapiens, PaTu 8902, 120 h) of over 20 µM and an IC50 [2] of 0.279 µM. For the same molecule, the “tolerability (maximum tolerated dose study)” value [3] was “well-tolerated”, the IC50 (PANFR0029_T2; Homo sapiens, 168 h) was over 20 µM and the IC50 (ERK5 [4]) was 1.8 µM. For the same molecule, the “effect on neuronal viability” value (rat hippocampal neurons) was “no effect on neuronal viability”, the Kd ([5]; ITC Kd, purified recombinant DCLK1 protein, Table 1) was 0.055 µM and the Kd ([5]; Kd, ITC, 20 μM DCLK1, 200 μM compound, Supplementary Table 2 and text) was 0.109 µM. For the same molecule, the “effect on zebrafish CNS or other organ system development” value (zebrafish) was “no discernable effect” and the IC50 (ERK5 [6]) was 5.36 µM.

Molecule `CCOc1cc(N2CCC(O)CC2)ccc1Nc1ncc2c(n1)N(C)c1ccccc1C(=O)N2C` [XMD8-92] has an IC50 (PATU-8902 cells; cell viability, 120 h, P.R. = partial response) of over 20 µM, an IC50 ([2]; read-out: DCLK1 cellular assay IC50, nanoBRET, HCT116 cells) of 1.15 µM and an IC50 (PANFR0029_T2; viability, 7 d, DCLK1-negative organoids) of 7.03 µM.

From publication PMC7246176 (Nature chemical biology, 2020)
